The results in this text go back to ChEMBL document CHEMBL4513216, “Probing the Open Global Health Chemical Diversity Library for Multistage-Active Starting Points for Next-Generation Antimalarials” (ACS Infect Dis, 2020).

The nature of the data set: Toxicity liver stage against HepG2, at 10uM. Format: cell-based. Set-up: test concentration 10 uM, cell line HepG2-A16-CD81EGFP. Particulars: human, HepG2-A16-CD81EGFP cells; read-out: INHIBITION
In short, it runs like this:
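Uninfected HepG2-A16-CD81EGFP cells, 3 × 10^3 per well, 1536-well, plated on prespotted compound at 10 μM final, parasite-free screening media added to match infected plates; puromycin 10 μM positive, DMSO 0.5% negative; run in parallel with 48 h PbLuc assay at 37 °C, 5% CO2; viability by CellTiter-Glo luminescence, normalized to controls.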
Turning to `CCCn1ncc(C(=O)N(C)Cc2n[nH]c3c2CCC3)c1C`, the cytotoxicity at 10 µM amounted to 0.213%.

Take `CCc1nc(N2CCN(c3ncccc3C#N)CC2)c2cnn(C)c2n1`: the cytotoxicity at 10 µM was 10.8%.

For `CCn1cc(-c2cc(-c3ccn(C)c3)nc(N)c2C#N)cc1C#N`, the cytotoxicity at 10 µM turned out to be 2.11%.

With `Cn1ccc(C(=O)N2CCN(c3nccs3)CC2)cc1=O`, the cytotoxicity at 10 µM is -18.1%.

`CC(=O)Nc1ccc(CC(=O)N2CC(S(=O)(=O)C3CCCCC3)C2)cc1`: the cytotoxicity at 10 µM is -12.8%.

For the compound `Cc1cc(C(=O)N2CCCC3(COCCN(c4ccccc4)C3)C2)[nH]n1` (stereo not given), the cytotoxicity at 10 µM is -1.56%.

On to `CC(C)(C)CNC(=O)c1ccc(C(=O)O)cn1`, for which the cytotoxicity at 10 µM was -4.01%.

As to `CN(C)CC(=O)N1CCOCC(Cc2ccccn2)C1` (stereo not given), the cytotoxicity at 10 µM came out at 5.88%.

On to `COC(=O)c1cc(CN2CCN(c3ncccc3C)CC2)ccc1O`, for which the cytotoxicity at 10 µM is -0.503%.

Consider `Cc1nc(N2CCC(O)(c3ccc(F)cc3)CC2)c2c(C)nn(C)c2n1`, for which the cytotoxicity at 10 µM was -0.503%.

For `CN(Cc1ccccc1)C(=O)Cn1nc(N2CCOCC2)ccc1=O`, the cytotoxicity at 10 µM was determined as 9.55%.

As to `COc1ccc(OC)c(-c2csc(-c3cccc(C(=O)O)c3)n2)c1`, the cytotoxicity at 10 µM is 3.75%.

Take `Cc1cc(C[S+]([O-])CC(=O)NCc2ccccc2)no1` (stereo not given): the cytotoxicity at 10 µM was -2.13%.

For `O=C(NCC1CCOC1)c1cc(-c2ccc(F)cc2)[nH]n1` (stereo not given), the cytotoxicity at 10 µM was -6.96%.

For `Cc1nccn1CCCN1CCCC(c2nccn2CC2CCC2)C1` (stereo not given), the cytotoxicity at 10 µM was -13.7%.

For `COCCCNS(=O)(=O)c1ccc(N2CCCCS2(=O)=O)cc1`, the cytotoxicity at 10 µM was 0.308%.

Take `Cc1nc(CNC(=O)CC2C(=O)NCCN2CCC(C)C)n[nH]1` (stereo not given): the cytotoxicity at 10 µM is -4.44%.

For `CN(c1ccc(OCc2cnc(Cl)s2)cc1)S(C)(=O)=O`, the cytotoxicity at 10 µM stood at 0.867%.

For the compound `CN1C(=O)CC(c2ccccc2)C12CCN(CCO)CC2` (stereo not given), the cytotoxicity at 10 µM came to 6.47%.

As to `Cc1ccc(CN2CCc3c(CN(C)C)n[nH]c3C2)s1`, the cytotoxicity at 10 µM worked out at 1.93%.

As for `Cc1nc(C)n(CC2CCCN2CCc2cccs2)n1` (stereo not given), the cytotoxicity at 10 µM was -3.51%.

As for `COc1ccccc1-c1cc(C(=O)N2CCCC2)c2cnn(C)c2n1`, the cytotoxicity at 10 µM turned out to be 9.4%.

As for `COCCO[C@H]1CCN(C(=O)c2cccnc2)[C@H]1Cc1cnn(C)c1`, the cytotoxicity at 10 µM turned out to be 4%.

In the case of `COCCN1C[C@H]2CCN(C(C)=O)CC[C@H]2S1(=O)=O`, the cytotoxicity at 10 µM came to 15.4%.

In the case of `CCc1ncc2c(n1)CN(Cc1nc(-c3ccsc3)no1)CC2`, the cytotoxicity at 10 µM was -4.99%.

Consider `CN1CCN(Cc2cn3c(n2)CN(CC2CC2)CC3)CC1`, for which the cytotoxicity at 10 µM was -119%.

Regarding `Cc1n[nH]c(C2CN(C(=O)c3ccc(=O)n(C)c3)CCO2)n1` (stereo not given), the cytotoxicity at 10 µM came out at 3.75%.

`O=C(COCC(F)(F)F)NS(=O)(=O)c1ccc2c(c1)OCCCO2`: the cytotoxicity at 10 µM is -6.8%.

Consider `Cn1cccc1CNCC1CCCn2cc(C(C)(C)C)nc21` (stereo not given), for which the cytotoxicity at 10 µM is -19.8%.

Take `Cc1cc(N2CCC3(CCCN(CCO)C3=O)C2)nc2cc(Cl)ccc12` (stereo not given): the cytotoxicity at 10 µM amounted to 3.72%.

Consider `CC(C)NC(=O)N1CCC2(CCC(=O)N2CCN2CCCC2)CC1`, for which the cytotoxicity at 10 µM came out at 3.7%.

Consider `COc1cc2c(cc1C(=O)N1CC(c3ccncc3)C1)CCC2`, for which the cytotoxicity at 10 µM worked out at 0.545%.

For `COCC1CCN(S(=O)(=O)c2ccc(C(=O)NCC(F)F)cc2)C1` (stereo not given), the cytotoxicity at 10 µM came out at 6.95%.

Turning to `CCc1nc(CC2CN(c3ncnc4sc(C)c(C)c34)CCO2)no1` (stereo not given), the cytotoxicity at 10 µM amounted to 11.9%.

Take `CCC[C@H]1CN(c2nccc(OC)n2)C[C@@H]1NC(=O)C1CCOCC1`: the cytotoxicity at 10 µM is -142%.

With `O=C(c1ccc2[nH]nnc2c1)N1C[C@H](O)[C@]2(CCCO2)C1`, the cytotoxicity at 10 µM was determined as 3.42%.

In the case of `Cc1ccccc1CN(C)CC(O)COCc1ccccc1Cl` (stereo not given), the cytotoxicity at 10 µM is 8.49%.

For the compound `Cc1ncccc1Oc1nccnc1C1CCN(S(C)(=O)=O)CC1`, the cytotoxicity at 10 µM was -7.88%.

For the compound `COc1cc(NC2CCCN(c3ncccc3C#N)C2)cc(OC)c1` (stereo not given), the cytotoxicity at 10 µM was -9.25%.

Consider `COc1ccc2c(c1)CCCC2CC(=O)O` (stereo not given), for which the cytotoxicity at 10 µM is -2.74%.

Turning to `CCN(CCO)Cc1cn(-c2cccc(F)c2)nc1-c1ccc(C)o1`, the cytotoxicity at 10 µM was 8.32%.

In the case of `Cc1ccc2[nH]c3c(c2c1)CN(C(=O)CN(C)CC1OCCO1)CC3`, the cytotoxicity at 10 µM was 6.5%.

With `CC(NC(=O)c1cc2n(n1)CCCN(C)C2)c1cn2ncsc2n1` (stereo not given), the cytotoxicity at 10 µM is -6.73%.

As to `CCOc1ccc(N2CCCN=C2NC(=O)c2ccccc2C)cc1`, the cytotoxicity at 10 µM was -6.69%.

On to `CN(Cc1ccc2c(c1)OCO2)C(=O)c1ccc(=O)n(C)c1`, for which the cytotoxicity at 10 µM is -9.17%.

Turning to `Cc1cc(C[C@@H]2CCC[C@H]2NCc2ccc(C(F)(F)F)cc2)on1`, the cytotoxicity at 10 µM was -10.1%.

Regarding `O=c1[nH]c2c(-c3ccccn3)nsc2c(=O)n1CC1CCCO1` (stereo not given), the cytotoxicity at 10 µM worked out at 9.26%.

On to `Cc1cccc(CN2C[C@@H]3COC[C@]3(CNC(=O)c3ccsc3)C2)n1`, for which the cytotoxicity at 10 µM was -1.85%.

Regarding `Cn1c(N)nnc1SC1CCCN(c2ccccc2)C1=O` (stereo not given), the cytotoxicity at 10 µM worked out at 0.296%.

Turning to `CCC1=NC(SCC(=O)c2ccc(C)cc2)c2cc(CC)sc2N1` (stereo not given), the cytotoxicity at 10 µM came out at 9.76%.

`COc1cccc2cc(CNC(C)(C)C(=O)N3CCC(O)CC3)oc12`: the cytotoxicity at 10 µM was -12.2%.

`N#Cc1c(N)nc2c(c1-c1c[nH]nc1C1CCCCC1)CNCC2`: the cytotoxicity at 10 µM was 0.787%.

Regarding `CCn1c(Cn2ccnc2)nnc1C1CCN(Cc2ccc(C)o2)CC1`, the cytotoxicity at 10 µM was -2.28%.

Consider `COc1cccc(-n2c(C)cc(C(=O)NS(C)(=O)=O)c2C)c1`, for which the cytotoxicity at 10 µM is -6%.

As to `CC(C)Cc1cc(NC(=O)c2ccncc2)n(C)n1`, the cytotoxicity at 10 µM was -0.502%.

In the case of `CN(Cc1cccnc1)[C@@H]1CN(C(=O)CC2CC2)[C@@H]2CCCO[C@H]12`, the cytotoxicity at 10 µM was 7.86%.

Consider `CCOc1ccc(CN(CCOC)C(=O)c2ccncc2Cl)cc1`, for which the cytotoxicity at 10 µM came out at 5.82%.

`CCNC(=O)N[C@H]1C[C@@H](Cc2cc(CN3CCCCC3)on2)C1(C)C`: the cytotoxicity at 10 µM is -5.46%.

In the case of `O=C(COc1coc(CN2CCCCC2)cc1=O)c1ccc(Cl)cc1`, the cytotoxicity at 10 µM amounted to 3.13%.

Take `CCn1cc(NC(=O)C2CCN(Cc3noc(C4CC4)n3)CC2)cn1`: the cytotoxicity at 10 µM was -1.41%.

As to `COCc1nn(C(C)C)c2c1CCN(Cc1ccccn1)C2`, the cytotoxicity at 10 µM is 8.04%.

Turning to `CN1C(Cn2cccn2)C[C@@H]2CN(Cc3cnn(C)c3)CC[C@@H]21` (stereo not given in full), the cytotoxicity at 10 µM was found to be 3.16%.

As to `CN(C)S(=O)(=O)N1CC[C@]2(C[C@H](Oc3cccnc3)CO2)C1`, the cytotoxicity at 10 µM was -0.465%.

As to `O=C(c1ccoc1)N1CC[C@@H]2O[C@@H](COCC3CCOCC3)CC[C@@H]21`, the cytotoxicity at 10 µM is -76.2%.

As for `CCOC(=O)CCN(Cc1cccnc1)C(=O)c1cc(Cl)c[nH]1`, the cytotoxicity at 10 µM was -1.24%.

On to `CCNC(=O)N1CC[C@H]2CC(=O)N(CC(N)=O)CC[C@H]2C1`, for which the cytotoxicity at 10 µM was determined as 10%.

For `COc1cccc2ncn(C(C)Cn3cccn3)c(=O)c12` (stereo not given), the cytotoxicity at 10 µM came out at 1.37%.

In the case of `CCCn1cnc2c(cnn2-c2cccc(C)c2C)c1=O`, the cytotoxicity at 10 µM is -8.17%.

For `CCOCC(=O)NC(C)c1cc(C)ccc1C` (stereo not given), the cytotoxicity at 10 µM is 5.6%.

As to `CCOCC1CN(CCN(C)C)Cc2cnn(CC3CCCC3)c21` (stereo not given), the cytotoxicity at 10 µM was 5.77%.

Consider `O=C(C1CCOCC1)N1CCN(CC2CC2)c2ncccc2C1`, for which the cytotoxicity at 10 µM was -107%.

On to `c1cc(CN2CCc3c(CN4CCCC4)n[nH]c3C2)ccn1`, for which the cytotoxicity at 10 µM is -10.5%.

On to `COc1cccc(-c2noc(C3CCN(Cc4ccccc4F)C3)n2)c1` (stereo not given), for which the cytotoxicity at 10 µM was -2.06%.

For the compound `CN1CCN(c2nc(O)c3c(-c4ccccn4)ccnc3n2)CC1`, the cytotoxicity at 10 µM was -6.6%.

Take `Cc1cc(N(C)C)nc(C2CCNC2)n1` (stereo not given): the cytotoxicity at 10 µM is 0.812%.

Turning to `CC(C)NC(=O)CS(=O)(=O)Cc1cc(Cl)c2c(c1)OCCO2`, the cytotoxicity at 10 µM is -4.53%.

For `CCN(CC)C(CNCc1ccc(OC)c(F)c1)c1ccco1` (stereo not given), the cytotoxicity at 10 µM turned out to be 15.2%.

On to `CC(C)c1cc(C(=O)NCC2(C(N)=O)CCOCC2)nn1C(C)(C)C`, for which the cytotoxicity at 10 µM was 10.3%.

Take `COc1cc(N2CCC3(CCN(Cc4csc(C)n4)C3=O)C2)ncn1` (stereo not given): the cytotoxicity at 10 µM was -104%.

Take `Cc1cc(CN2CCN(c3nn4cc(C)nc4s3)CC2)on1`: the cytotoxicity at 10 µM was determined as 6.4%.

Regarding `CCOC(CC)C(=O)NCc1ccnc(Oc2ccc(F)cc2)c1` (stereo not given), the cytotoxicity at 10 µM was -1.43%.

On to `Cc1cc(=O)n(CC(=O)Nc2cccc(Cl)c2)nc1C`, for which the cytotoxicity at 10 µM is -6.84%.

`Cc1nn(C)c(C)c1C1CCCN1C(=O)c1cc[nH]n1` (stereo not given): the cytotoxicity at 10 µM amounted to 1.35%.

For the compound `CC(O)(CNC(=O)NCc1cccc(-n2cncn2)c1)c1ccco1` (stereo not given), the cytotoxicity at 10 µM came out at 15%.

On to `CS(=O)(=O)c1cccc(S(=O)(=O)NC(=O)c2cscn2)c1`, for which the cytotoxicity at 10 µM was 1.33%.

As for `CS(=O)(=O)N[C@H]1CN(C(=O)c2cscn2)[C@@H]2CCCO[C@H]12`, the cytotoxicity at 10 µM was -84.6%.

Regarding `COc1ccc(NC(=O)N2CCN(c3ncccn3)CC2)cn1`, the cytotoxicity at 10 µM was 1%.

On to `CN1C(=O)C(c2cccnc2)CC12CCN(Cc1nccs1)CC2` (stereo not given), for which the cytotoxicity at 10 µM was -1.16%.

As to `CS(=O)(=O)N[C@H]1CCO[C@]2(CCN(C(=O)c3ccccn3)C2)C1`, the cytotoxicity at 10 µM is -73.3%.

With `CC(=O)N1CCC2(CC1)c1ncc(-c3ccccc3)n1CCN2C(C)=O`, the cytotoxicity at 10 µM was 10.5%.

`CN(C(=O)c1ccccc1N(C)S(C)(=O)=O)c1ccc(C(C)(C)C)cc1`: the cytotoxicity at 10 µM amounted to 5.17%.

As to `O=C(NCc1cccnc1OCC(F)(F)F)N1CCOCC1`, the cytotoxicity at 10 µM is -43.4%.

With `O=C(NCC1CCCO1)c1cc(-c2ccncc2)c2cnccc2n1` (stereo not given), the cytotoxicity at 10 µM is 1.05%.

As for `CC(=O)NCC(=O)N1CCn2cc(CN(C)Cc3ccco3)nc2C1`, the cytotoxicity at 10 µM was found to be 4.81%.

On to `COc1nccc(C(F)(F)F)c1C(=O)O`, for which the cytotoxicity at 10 µM is 16%.
